# Laboratory results: ChEMBL document CHEMBL4304819, “Natural product pectolinarigenin exhibits potent anti-metastatic activity in colorectal carcinoma cells in vitro and in vivo” (2019)
# Active and inactive are the calls of the source. The calls are words filed in the database; no cut-off is given here.
# Assays:
# SW48 = test: Inhibition of colony formation in human SW48 cells assessed as reduction in number of colonies up to 40 uM incubated for 24 hrs supplemented with fresh medium containing compound every 3 days for 12 days by crystal violet staining-based microscopic analysis; assay type: functional, cell-based
# Outline: (§1)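 400–800 cells per well seeded in 6-well plates; after 24 h, PEC (0–40 μM) added. Medium with or without compound replaced every three days for 12 days. Colonies washed in cold PBS, fixed in methanol, stained 15 min with 0.5% crystal violet and counted under a microscope. Mean ± SD of three experiments.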
# HCT-116 [1] = test: Inhibition of colony formation in human HCT116 cells assessed as reduction in size of colonies up to 40 uM incubated for 24 hrs supplemented with fresh medium containing compound every 3 days for 12 days by crystal violet staining-based microscopic analysis; assay type: functional, cell-based; outline: as §1
# CT26 [2] = test: Induction of apoptosis in mouse CT26 cells assessed as appearance of condensed nuclei up to 40 uM after 48 hrs by Hoechst 33258 staining-based fluorescent microscopic analysis; assay type: functional, cell-based
# Outline: (§2)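 Cells (1–2 × 10^5 per well) plated on 18-mm coverslips in six-well plates for 24 h, treated at various concentrations for 48 h, washed with cold PBS, fixed 15 min in 4% paraformaldehyde, stained with Hoechst 33258 (5 μg/ml); condensed/fragmented nuclei scored by fluorescence microscopy (10×); stained positive cells, mean ± SD of three experiments.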
# HCT-116 [3] = test: Induction of apoptosis in human HCT116 cells assessed as nuclear fragmentation up to 40 uM after 48 hrs by Hoechst 33258 staining-based fluorescent microscopic analysis; assay type: functional, cell-based; outline: as §2
# CT26 [4] = test: Induction of apoptosis in mouse CT26 cells assessed as viable cells at 10 uM after 48 hrs by Annexin V-FITC/propidium iodide staining-based flow cytometric analysis (reference value: 88.9 %); assay type: functional; settings: CT26, 48 h, read-out: Activity
# Outline: (§3)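 CT26 cells seeded at 1–2 × 10^5 per well in six-well plates for 24 h, then exposed to PEC (0–40 μM) for 24 or 48 h. Cells harvested, washed twice in cold PBS, stained with Annexin V-FITC/PI and read by flow cytometry. Early apoptotic = Annexin V+ only; late apoptotic = Annexin V+/PI+. Mean ± SD of three experiments.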
# CT26 [5] = test: Induction of apoptosis in mouse CT26 cells assessed as early apoptotic cells at 20 uM after 48 hrs by Annexin V-FITC/propidium iodide staining-based flow cytometric analysis (reference value: 2.84 %); assay type: functional; outline: as §3
# HCT-116 [6] = test: Induction of apoptosis in human HCT116 cells assessed as early apoptotic cells at 10 uM after 48 hrs by Annexin V-FITC/propidium iodide staining-based flow cytometric analysis (reference value: 1.23 %); assay type: functional
# Outline: (§4)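 Cells (1–2 × 10^5 per well) seeded in six-well plates 24 h, treated at 0–40 μM for 24 h or 48 h, harvested, washed twice in cold PBS, stained with Annexin V-FITC/PI and analysed by flow cytometry; early (Annexin V only) and late (Annexin V and PI) apoptotic fractions quantified; three experiments.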
# HCT-116 [7] = test: Induction of apoptosis in human HCT116 cells assessed as viable cells at 40 uM after 48 hrs by Annexin V-FITC/propidium iodide staining-based flow cytometric analysis (reference value: 86.7 %); assay type: functional; settings: HCT-116, 48 h, read-out: Activity; outline: as §4
# HCT-116 [8] = test: Induction of apoptosis in human HCT116 cells assessed as early apoptotic cells at 40 uM after 48 hrs by Annexin V-FITC/propidium iodide staining-based flow cytometric analysis (reference value: 1.23 %); assay type: functional; outline: as §4
# CT26 [9] = test: Induction of apoptosis in mouse CT26 cells assessed as decrease in pro-caspase-3 expression up to 40 uM after 48 hrs by Western blot analysis; assay type: functional, cell-based
# Outline: (§5)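 Cells treated 48 h at 0, 10, 20 and 40 μM, washed in cold PBS, lysed in RIPA; protein equalized by Lowry assay, resolved by SDS-PAGE, transferred to PVDF, blocked 1 h at 37 °C, primary antibody overnight at 4 °C, secondary 1 h, ECL detection, densitometry. β-actin loading control.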
# HCT-116 [10] = test: Induction of apoptosis in human HCT116 cells assessed as decrease in pro-caspase-3 expression up to 40 uM after 48 hrs by Western blot analysis; assay type: functional, cell-based; outline: as §5
# CT26 [11] = test: Induction of apoptosis in mouse CT26 cells assessed as increase in Bax/Bcl2 protein ratio up to 40 uM after 48 hrs by Western blot analysis; assay type: functional, cell-based
# Outline: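 CT26 cells exposed 48 h to PEC at 0, 10, 20 and 40 μM, washed twice in cold PBS, lysed in RIPA. Protein measured by Lowry and equalized, run on SDS-PAGE, blotted to PVDF. Blocked 1 h at 37 °C, primary antibodies (Bax, Bcl-2, pro-caspase-3, cleaved caspase-3) overnight at 4 °C, secondary 1 h, ECL detection, densitometry.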
# CT26 [12] = test: Antimetastatic activity against mouse CT26 cells allografted in Balb/c mouse assessed as reduction in abdominal circumference at 25 to 50 mg/kg, ip administered daily for 14 days starting from 6 days post implantation; assay type: functional, organism-based
# Outline: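 Female BALB/c mice (6–8 weeks) injected ip with 5 × 10^5 CT26 cells; from day 6, randomized (eight per group) to ip vehicle, 25 or 50 mg/kg once daily for 14 days. Abdominal circumference and body weight every 3 days; abdominal nodules counted by eye and weighed; spleens assessed; paraffin tumour sections immunostained (Ki-67, MMP-9, p-Stat3) with DAB detection.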
# CT26 [13] = test: Antimetastatic activity against mouse CT26 cells allografted in ip dosed Balb/c mouse assessed as decrease in CD11b-positive/Gr1-positive myeloid cells level in peripheral blood administered daily for 14 days starting from 6 days post implantation by flow cytometric analysis; assay type: functional, organism-based
structure (smiles),measurement,setting,value
COc1ccc(-c2cc(=O)c3c(O)c(OC)c(O)cc3o2)cc1 [PECTOLINARIGENIN],inhibition,SW48,Active
same,inhibition,HCT-116 [1],Active
same,Activity,CT26 [2],Active
same,Activity,HCT-116 [3],Active
same,viability at 10 µM,CT26 [4],77.1%
same,Activity,CT26 [5],8.14%
same,Activity,HCT-116 [6],5.08%
same,viability at 40 µM,HCT-116 [7],73.7%
same,Activity,HCT-116 [8],9.42%
same,Activity,CT26 [9],Active
same,Activity,HCT-116 [10],Active
same,Activity,CT26 [11],Active
same,Activity,CT26 [12],Active
same,Activity,CT26 [13],Dose-dependent effect
